Drawing on ChEMBL document CHEMBL3352343, “Structure-activity relationships of oxysterol-derived pharmacological chaperones for Niemann-Pick type C1 protein” (Bioorg Med Chem Lett, 2014), this text covers Activity for 1 compound.

For this assay, the system named is T1, NPC1-like intracellular cholesterol transporter 1 (Homo sapiens), Q9UHC9 [I1061T].
T1 sequence (whole entry): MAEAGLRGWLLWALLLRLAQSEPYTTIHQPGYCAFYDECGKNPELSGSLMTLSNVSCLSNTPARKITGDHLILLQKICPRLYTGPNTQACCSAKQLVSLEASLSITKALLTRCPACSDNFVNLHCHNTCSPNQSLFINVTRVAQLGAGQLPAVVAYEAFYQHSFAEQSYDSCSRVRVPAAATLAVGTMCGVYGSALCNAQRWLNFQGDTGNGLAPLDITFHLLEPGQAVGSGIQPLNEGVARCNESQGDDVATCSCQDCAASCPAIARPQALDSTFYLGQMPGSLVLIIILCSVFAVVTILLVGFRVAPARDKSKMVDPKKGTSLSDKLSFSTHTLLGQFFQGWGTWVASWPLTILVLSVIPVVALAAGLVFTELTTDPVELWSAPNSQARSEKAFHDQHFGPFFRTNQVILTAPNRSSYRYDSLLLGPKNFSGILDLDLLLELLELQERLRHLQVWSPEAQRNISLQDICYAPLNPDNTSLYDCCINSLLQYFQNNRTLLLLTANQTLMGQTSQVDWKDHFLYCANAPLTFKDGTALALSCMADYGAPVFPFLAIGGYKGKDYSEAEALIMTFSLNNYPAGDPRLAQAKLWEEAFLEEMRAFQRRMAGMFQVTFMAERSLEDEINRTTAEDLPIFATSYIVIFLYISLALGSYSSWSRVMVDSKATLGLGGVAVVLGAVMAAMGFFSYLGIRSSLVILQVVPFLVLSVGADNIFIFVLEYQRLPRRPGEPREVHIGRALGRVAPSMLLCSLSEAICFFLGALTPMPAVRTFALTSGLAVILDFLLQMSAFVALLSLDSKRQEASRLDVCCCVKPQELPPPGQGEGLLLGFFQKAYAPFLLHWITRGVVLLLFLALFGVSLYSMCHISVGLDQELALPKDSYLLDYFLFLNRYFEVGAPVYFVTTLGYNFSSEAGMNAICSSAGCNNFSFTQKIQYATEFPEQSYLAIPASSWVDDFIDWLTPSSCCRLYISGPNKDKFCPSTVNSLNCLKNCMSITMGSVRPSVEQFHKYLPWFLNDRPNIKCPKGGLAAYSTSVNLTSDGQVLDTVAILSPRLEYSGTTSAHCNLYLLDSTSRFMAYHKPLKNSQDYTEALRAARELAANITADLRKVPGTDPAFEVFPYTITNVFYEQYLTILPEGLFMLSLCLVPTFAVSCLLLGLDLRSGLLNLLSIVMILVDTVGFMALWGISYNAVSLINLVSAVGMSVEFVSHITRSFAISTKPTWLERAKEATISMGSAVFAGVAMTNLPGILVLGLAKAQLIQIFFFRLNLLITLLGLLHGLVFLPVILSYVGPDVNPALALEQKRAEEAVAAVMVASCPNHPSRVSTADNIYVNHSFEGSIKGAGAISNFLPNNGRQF
The assay is described as follows: Binding affinity to FLAG/tGFP-tagged NPC1 I1061T mutant (unknown origin) expressed in HEK293 cells assessed as localization after 24 hrs by fluorescence microscopy. Type of assay: cell-based. An outline of the steps:
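HEK293 cells stably expressing NPC1 I1061T-tGFP were exposed to compound for 24 h, fixed, and nuclei stained with Hoechst 33342. In the images, each cell was scored by tGFP pattern: ER 0, mixed ER+vesicle 0.5, vesicular 1. Scores were averaged to give the vesicular-localization percentage, and EC50 was taken from concentration-response. Data are mean ± standard deviation of three independent experiments.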

In the case of `C[C@H](CCCC(C)(C)O)[C@H]1CC[C@H]2[C@@H]3CC=C4C[C@@H](O)CC[C@]4(C)[C@H]3CC[C@]12C`, the Activity result was “Dose-dependent effect”.
